A selection: hits, their analogues and other compounds. The true share with any hit is near 2.9%.
Runt-SMMHC FRET = Runt domain-CBFb-SMMHC interaction inhibition | Q01196+Q13951 | Cerulean-Runt/Venus-CBFb-SMMHC FRET ratio 530/480, 1 h | inhibition, % at 20 µM | actives 0.74% (n = 220,000) | AID 1434;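 active = mean inhibition across duplicate retests at 20 µM reaching about 50%, limit read from the data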;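 also: 0% = DMSO wells and 100% = wells with excess untagged CBFb-SMMHC; inhibitors lower the FRET ratio by blocking Runt binding to CBFb-SMMHC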
RanGTP-Imp inh = inhibitors of RanGTP-importin-beta interaction, primary screen, biochemical, FRET, CFP-Ran, YFP-importin-beta, homogeneous; cell-free CFP-Ran/YFP-importin-beta FRET ratio; inhibition, % (no concentration beside the values); actives 1.1% (n = 300,000);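 active = more than half of the replicate wells show a fall in the fluorescence ratio signal beyond about 16%, limit read from the data, passing the limit was not always enough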;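 also: 0% = DMSO wells and 100% = Ran loaded with GDP instead of GTP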
Runt-CBFb FRET = inhibitors of human RUNX1 Runt domain binding to CBFb. Q01196+Q13951. Cerulean-Runt/Venus-CBFb FRET ratio 530/480, 1 h. inhibition, % at 20 µM. actives 0.46% (n = 220,000). AID 1496;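 active = inhibition over about 50% at 20 µM in the single-dose screen, limit read from the data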;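 also: 0% = DMSO wells and 100% = excess unlabeled CBFb competitor control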
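System: Cerulean-labeled Runt domain protein | Quantity: 100 nM of each labeled protein | Schedule: 1 h compound exposure, room temperature | Detection: Fluorescence energy transfer, 422 nm excitation, 530/480 nm emission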
AI-2 QS mod = modulates the Vibrio harveyi AI-2 quorum sensing system; actives 0.4% (n = 300,000); activity change, % at 7.5 µM; Vibrio harveyi JMH597 AI-2 luminescence/OD600 ratio, 9 h; active compounds read low; strain lacks LuxN and CqsS sensors; 0 = neutral-control median; in the data active = activity change below about -75%, passing the limit was not always enough;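 also: luminescence divided by OD600 gain over 9 h not by final OD600 alone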
Wee1 degr inh = inhibitors of human Wee1 degradation | P30291 | HeLa Luc-Wee1K328M stability, luciferase luminescence; 100% = proteasome inhibitor MG132 effect | actives 1.2% (n = 220,000) | reporter increase, % at 5 µM;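 active = activation above the mean of all tested compounds plus 3 SD, set per screening run, cut at about 8.8% in these data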;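 also: cells exposed to compound for 20 h before luminescence read; 0% = DMSO alone and 100% = MG132 at 30 µM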
proKLK7 act = activates the human kallikrein-7 zymogen | P49862 | purified proKLK7, EDANS-DABCYL substrate fluorescence; 100% is mature enzyme control, 0% vehicle | activation, % at 7 µM | actives 0.9% (n = 370,000) | AID 652039;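 active = activation above the mean of all tested compounds plus 3 SD, computed per campaign excluding outliers beyond control limits, cut at about 13% in these data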
Target sequence (P49862 whole entry, looked up): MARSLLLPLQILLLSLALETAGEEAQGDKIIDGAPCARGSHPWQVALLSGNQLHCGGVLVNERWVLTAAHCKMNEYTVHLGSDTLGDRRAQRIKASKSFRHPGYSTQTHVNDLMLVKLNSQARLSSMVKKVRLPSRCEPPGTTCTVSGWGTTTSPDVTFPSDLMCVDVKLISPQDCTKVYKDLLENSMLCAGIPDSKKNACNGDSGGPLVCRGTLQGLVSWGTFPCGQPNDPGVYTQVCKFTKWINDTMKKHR
proKLK7 act conf = proKLK7 activation, confirmation. shares compounds with proKLK7 act. purified proKLK7, EDANS-DABCYL substrate fluorescence; scaled: vehicle 0, mature enzyme 100. activation, % at 7 µM. actives 68% (n = 3,200). AID 686949;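 active = activation, as change over the incubation, above the mean of all tested compounds plus 3 SD, cut at about 13% in these data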
EDANS-DABCYL int = counter-screen for kallikrein-7 activators: EDANS-DABCYL optical interference; AID 686952; EDANS-DABCYL substrate fluorescence interference, no enzyme, 4 h; solvent 0%, active enzyme control 100%; shares compounds with proKLK7 act; actives 80% (n = 3,200); activation, % at 7 µM;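 active = activation above the all-compound mean plus 3 SD, ignoring values outside control-based bounds, cut at about 4.8% in these data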;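 also: value is the 4 h activation minus the activation read at time zero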
K7 EDANS ctr = counter-screen for kallikrein-7 activators: EDANS-DABCYL interference, dose response; shares compounds with proKLK7 act; EDANS-DABCYL peptide fluorescence interference, no enzyme; EC50, µM; actives 20% (n = 250); AID 720493;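 active = compounds that raise the fluorescence signal in this interference counterscreen, with EC50 at or below 10 µM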;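 also: intact quenched peptide substrate alone read at 355 nm excitation and 520 nm emission; signal is fluorescence gain from T0 to T4 after four hours at room temperature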
An asterisk follows results filed as active; · = no result given.

SMILES	Runt-SMMHC FRET	RanGTP-Imp inh	Runt-CBFb FRET	AI-2 QS mod	Wee1 degr inh	proKLK7 act	proKLK7 act conf	EDANS-DABCYL int	others
Cc1ccc(-c2csc3nc4ccc(C(=O)NCCO)cc4c(=O)n23)cc1	7.2	-2.3	6.0	19.9	·	15.8*	-31.8	-35.5
CC(=O)c1sc(NC(=O)C(C)Oc2ccc3c(C)cc(=O)oc3c2)nc1C (configuration not stated)	·	-1.7	·	22.3	·	-1.0	·	·
CNc1nc2sc3c(c2c(=O)n1C)CC(C)(C)SC3	7.1	0.9	1.0	28.3	1.0	23.2*	1.1	2.0
COc1ccc(OC)c(/C=N/NC(=O)CC(=O)NC2CCCCC2)c1	·	-0.7	·	10.1	·	28.6*	4.2	22.7*
COc1cc2c(cc1OC)C(c1ccccc1)N(Cc1ccc(S(=O)(=O)NC(=O)c3ccco3)cc1)CC2 (configuration not stated)	·	·	·	·	·	29.4*	5.2	7.1*
CC(C)(C)N(Cc1ccccc1)C(=O)COC(=O)Cn1cnc2ccccc2c1=O	3.2	2.7	-2.7	1.3	-1.3	14.7*	0.9	0.6
Cc1oc2c(CN3CCOCC3)c(O)ccc2c(=O)c1-c1ccc(Br)cc1	-1.9	-3.3	0.7	9.8	-1.5	11.4	·	·
COc1cc(NC(=O)CSc2nc(C)cc(=O)[nH]2)cc(OC)c1	·	·	·	·	·	0.6	·	·
COCC(=O)N(C)C1(c2nnnn2CCOC(=O)Nc2cccc3ccccc23)CCCC1	-0.4	-1.1	-0.4	12.6	-0.5	·	·	·
COc1ccc(/C=C/C(=O)Nc2ccc(-n3nncc3-c3ccc(OC)c(OC)c3)cc2)cc1OC	-3.4	1.6	-3.9	23.3	-1.6	28.0*	-8.9	-20.1
CCC(=O)Nc1c(C#N)c2nc3ccccc3nc2n1-c1ccc(C)cc1	·	·	·	·	·	-64.2	·	·
O=C(Cn1sc2ccccc2c1=O)NC12CC3CC(CC(C3)C1)C2	25.2	0.3	-55.1	14.8	-1.0	·	·	·
COc1cccc(CC2(CO)CCCN(S(=O)(=O)N(C)C)C2)c1 (configuration not stated)	-2.2	-0.1	2.2	11.5	-1.0	-0.8	·	·
CCOc1c2ccoc2nc2c(OC)c(OC)ccc12	-3.5	-0.6	0.1	33.3	6.5	13.1*	8.5	14.5*
CCOC(=O)N1CCN(Cc2ccc3c(c2)OCO3)CC1	·	-0.7	·	7.9	·	-0.1	·	·
COC(=O)C1=CNC=C(C(=O)OC)C1c1ccc(C(=O)OC)cc1	70.9*	5.5	28.5	1.6	-1.7	12.7*	19.3*	13.7*	K7 EDANS ctr=>69.5
N/C(=N\OC(=O)CCc1ccccc1)c1ccc(Br)cc1	-4.3	-4.3	·	-23.9	-1.2	0.3	·	·
O=C(CSc1nc2ccccc2s1)Nc1cc(S(=O)(=O)N2CCOCC2)ccc1O	22.6	-4.5	40.8	3.3	0.7	0.5	·	·
O=C1CCCC2=C1C(c1ccc(O)cc1)c1c(ccc3ccccc13)N2 (configuration not stated)	33.2	1.2	13.3	8.2	1.4	19.5*	-38.3	-36.2
COc1cc2c(cc1OC)CN(Cc1nc3ccsc3c(=O)[nH]1)CC2	5.9	5.7	3.3	5.7	-1.6	30.8*	8.5	12.8*
O=C(CNC(=O)COc1ccccc1)NCc1ccccc1F	1.2	-0.4	-0.2	16.1	0.6	0.0	·	·
Cc1ccc(Cn2nnc3c2-c2ccccc2S(=O)(=O)N(C)C3)cc1	·	·	·	·	·	0.9	·	·
O=C1CCCC2=C1C(c1ccncc1)n1c(nc3ccccc31)N2 (configuration not stated)	3.8	2.4	4.1	18.9	2.1	47.0*	63.2*	75.2*
COc1cc(OCc2ccccc2)c2c(CCC(=O)O)cc(=O)oc2c1	·	·	·	·	·	88.9*	59.0*	58.1*
Cn1c(=O)c2cc(NC(=O)NCCc3ccccc3)ccc2n1Cc1ccc(F)cc1	·	·	·	·	·	15.8*	0.6	-0.4
SMILES	Runt-SMMHC FRET	RanGTP-Imp inh	Runt-CBFb FRET	AI-2 QS mod	Wee1 degr inh	proKLK7 act	proKLK7 act conf	EDANS-DABCYL int	others
COc1ccc(-c2cc(C(F)F)n3ncc(C(=O)n4ccnc4C)c3n2)cc1	5.8	2.1	0.1	-4.5	0.7	13.1*	169.2*	167.1*
O=C(NC1CCCC1)c1cc2c(=O)n3ccccc3nc2s1	·	·	·	·	·	60.9*	74.8*	65.8*
COc1ccc(-c2coc3cc(OC(C)=O)c(OC)cc3c2=O)cc1	·	·	·	·	·	42.9*	153.5*	110.6*
CC(=O)N1CCC2(CC1)CC(=O)c1cc(OCC(=O)NCc3ccc(C)cc3)ccc1O2	4.7	-0.2	2.6	40.9	-1.4	34.5*	26.1*	46.1*
CN(C(=O)OC(C)(C)C)c1ccc(-c2nc3ccccc3s2)cc1	·	-0.4	·	16.2	·	-3.8	·	·
COc1cc(C)nc(N(C)S(=O)(=O)c2ccccc2Cl)n1	-0.7	1.2	-1.3	17.3	0.1	-0.1	·	·
Cn1c(=O)n(C)c2cc(/C=N/NC(=O)c3ccncc3)ccc21	-0.9	1.5	-0.1	14.6	-1.2	·	·	·
COC(=O)CC1=C(C(=O)OC)[C@@H](c2ccccc2[N+](=O)[O-])C(C#N)=C(N)O1	10.2	-0.1	1.5	10.0	-2.1	38.5*	89.8*	71.0*	K7 EDANS ctr=8.67*
CCOc1cc(C2C3=C(CCCC3=O)N(CCC(=O)O)C3=C2C(=O)CCC3)ccc1OS(=O)(=O)c1ccc(C)cc1	·	104.0*	25.5	14.9	5.1	19.8*	29.8*	32.0*
CCCC(c1nnnn1C(C)(C)CC)N(Cc1ccco1)Cc1cc2ccc(OC)cc2[nH]c1=O (configuration not stated)	13.0	2.2	13.7	13.8	0.0	19.4*	-2.0	-1.0
CC(OC(=O)c1ccccc1NCCO)C(=O)NC1CCCCC1C (configuration not stated)	·	1.4	·	14.1	·	20.9*	18.9*	21.2*
